In data set [1] the test system is Rattus norvegicus. As to the kind of experiment: Antiosteoporotic activity in po dosed rat assessed as increase of serum parathyroid hormone level after 15 to 30 mins. The data set is classed as functional, organism-based. The gist of the method: (§1)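 Rats (n = 5) dosed orally. Serum PTH 1−34 peak increase (Δ) measured at 15 or 30 min and compared with vehicle-treated controls. Scored against the peak given by a 30 mg/kg oral reference aminopropandiol calcilytic: ++ >80%, + 50−80%, below that <50%.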

Data set [2] is described as follows: Cmax in rat at 1 mg/kg, po. The data set is classed as ADME, organism-based. The arrangement: dose 1 mg/kg, route oral. The note with it: in vivo.
Data set [3] is described as follows: Tmax in rat at 1 mg/kg, po. It counts as ADME, organism-based. Details: dose 1 mg/kg, route oral. The note with it: in vivo.
A short description of data set [4]: Inhibition of alpha2 adrenergic receptor up to 10 uM.
The target of data set [5] is Beta-2 adrenergic receptor (Homo sapiens, UniProt P07550). As to the kind of experiment: Inhibition of beta2 adrenergic receptor.
The subject of data set [6] is Rattus norvegicus. The experiment in a line: Antiosteoporotic activity in rat assessed as increase of serum parathyroid hormone level at 3 mg/kg, po after 15 to 30 mins relative to control. It counts as functional. The gist of the method:
as §1

The target of another data set is Cytochrome P450 2D6 (Homo sapiens, UniProt P10635). As to the kind of experiment: Inhibition of CYP2D6. The data set is classed as ADME.
Data set [7] in a line: Inhibition of serotonin receptor up to 10 uM.
Data set [8] can be described thus: Half life in rat at 1 mg/kg, po. It counts as ADME, organism-based. The arrangement: dose 1 mg/kg, route oral. The note with it: in vivo.
The test system of data set [9] is Rattus norvegicus. As to the kind of experiment: Antiosteoporotic activity in rat assessed as increase of serum parathyroid hormone level at 10 mg/kg, po after 15 to 30 mins relative to control. It counts as functional. The gist of the method: as §1
Data set [10] concerns the target D(1A) dopamine receptor (Homo sapiens) (UniProt P21728). As to the kind of experiment: Inhibition of dopamine D1 receptor up to 10 uM.
Data set [11] deals with Rattus norvegicus. The experiment in a line: Antiosteoporotic activity in rat assessed as increase of serum parathyroid hormone level at 3 mg/kg, po after 15 mins. The data set is classed as functional, organism-based. The arrangement: dose 3 mg/kg. The gist of the method: (§2)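 Time course in rats (n = 5) after oral dosing of the hemisulfate salt. Serum PTH 1−34 levels followed over time, expressed as mean ± standard deviation.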

For data set [12], the target named is T1, Extracellular calcium-sensing receptor (Homo sapiens, UniProt P41180).
T1 sequence (P41180 whole entry): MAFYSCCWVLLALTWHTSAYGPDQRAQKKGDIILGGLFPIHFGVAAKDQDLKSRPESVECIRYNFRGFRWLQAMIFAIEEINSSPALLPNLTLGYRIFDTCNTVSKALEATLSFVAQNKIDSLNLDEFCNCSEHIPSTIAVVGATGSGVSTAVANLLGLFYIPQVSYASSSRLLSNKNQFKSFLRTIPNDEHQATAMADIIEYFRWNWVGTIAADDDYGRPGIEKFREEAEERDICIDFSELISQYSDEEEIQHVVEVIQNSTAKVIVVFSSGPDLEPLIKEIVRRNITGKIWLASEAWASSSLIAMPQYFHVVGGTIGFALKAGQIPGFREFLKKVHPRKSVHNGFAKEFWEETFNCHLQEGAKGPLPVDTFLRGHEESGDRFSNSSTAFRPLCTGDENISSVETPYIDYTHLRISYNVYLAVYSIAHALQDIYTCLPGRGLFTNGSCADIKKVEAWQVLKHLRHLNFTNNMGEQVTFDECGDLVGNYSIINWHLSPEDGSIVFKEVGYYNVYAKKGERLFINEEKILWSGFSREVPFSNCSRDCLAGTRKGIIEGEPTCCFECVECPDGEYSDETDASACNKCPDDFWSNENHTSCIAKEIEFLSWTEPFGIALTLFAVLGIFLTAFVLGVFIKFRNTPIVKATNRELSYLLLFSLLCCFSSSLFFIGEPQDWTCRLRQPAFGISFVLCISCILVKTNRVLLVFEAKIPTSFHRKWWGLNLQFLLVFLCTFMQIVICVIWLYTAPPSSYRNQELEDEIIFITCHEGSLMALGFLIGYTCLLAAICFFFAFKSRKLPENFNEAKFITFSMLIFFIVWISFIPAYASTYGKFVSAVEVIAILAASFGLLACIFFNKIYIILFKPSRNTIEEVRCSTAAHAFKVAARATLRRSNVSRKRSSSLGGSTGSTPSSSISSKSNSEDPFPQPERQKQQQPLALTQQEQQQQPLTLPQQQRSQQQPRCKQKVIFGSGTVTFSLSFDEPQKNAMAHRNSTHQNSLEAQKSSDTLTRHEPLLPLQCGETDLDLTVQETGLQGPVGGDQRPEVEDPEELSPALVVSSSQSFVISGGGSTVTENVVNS
The experiment in a line: Antagonist activity at human CaSR expressed in rat PC12h cells by reporter gene assay. It counts as functional, cell-based, PC-12. A digest of the protocol:
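Human CaSR antagonism measured by reporter gene assay in PC12h cells. Values are means of three experiments.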

Data set [13] is described as follows: Oral bioavailability in rat at 1 mg/kg. It counts as ADME, organism-based. The note with it: in vivo, read-out: Activity.
Data set [14] relates to Rattus norvegicus. As to the kind of experiment: Antiosteoporotic activity in rat assessed as increase of serum parathyroid hormone level at 1 mg/kg, po after 15 to 30 mins relative to control. The data set is classed as functional. A digest of the protocol: as §1
The test system of data set [15] is Rattus norvegicus. As to the kind of experiment: Antiosteoporotic activity in rat assessed as increase of serum parathyroid hormone level at 3 mg/kg, po after 2 hrs. Details: dose 3 mg/kg. The data set is classed as functional, organism-based. The gist of the method: as §2
For data set [16], the system named is Rattus norvegicus. As to the kind of experiment: Antiosteoporotic activity in rat assessed as increase of serum parathyroid hormone level at 30 mg/kg, po after 15 to 30 mins relative to control. It counts as functional. The gist of the method: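 Rats (n = 5) dosed orally. Serum PTH 1−34 measured, and the peak increase (Δ), taken at 15 or 30 min after dosing, compared with levels in vehicle-treated control rats.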

Calls of active or inactive are those of the source.

Chain of Cytochrome P450 2D6 (P10635 whole entry): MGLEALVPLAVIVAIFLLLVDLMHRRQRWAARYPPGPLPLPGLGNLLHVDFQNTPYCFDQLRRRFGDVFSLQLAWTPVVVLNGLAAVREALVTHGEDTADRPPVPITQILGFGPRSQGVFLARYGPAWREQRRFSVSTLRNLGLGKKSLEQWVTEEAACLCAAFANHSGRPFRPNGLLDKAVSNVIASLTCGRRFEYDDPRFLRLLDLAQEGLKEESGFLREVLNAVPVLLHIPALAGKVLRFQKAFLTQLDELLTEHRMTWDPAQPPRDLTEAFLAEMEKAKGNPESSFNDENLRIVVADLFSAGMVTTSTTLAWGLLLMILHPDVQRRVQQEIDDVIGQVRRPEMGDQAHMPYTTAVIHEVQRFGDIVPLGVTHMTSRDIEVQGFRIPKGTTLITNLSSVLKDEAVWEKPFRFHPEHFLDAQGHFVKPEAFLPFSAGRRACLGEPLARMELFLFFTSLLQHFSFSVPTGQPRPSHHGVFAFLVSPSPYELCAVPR
Chain of D(1A) dopamine receptor (Homo sapiens) (P21728 whole entry): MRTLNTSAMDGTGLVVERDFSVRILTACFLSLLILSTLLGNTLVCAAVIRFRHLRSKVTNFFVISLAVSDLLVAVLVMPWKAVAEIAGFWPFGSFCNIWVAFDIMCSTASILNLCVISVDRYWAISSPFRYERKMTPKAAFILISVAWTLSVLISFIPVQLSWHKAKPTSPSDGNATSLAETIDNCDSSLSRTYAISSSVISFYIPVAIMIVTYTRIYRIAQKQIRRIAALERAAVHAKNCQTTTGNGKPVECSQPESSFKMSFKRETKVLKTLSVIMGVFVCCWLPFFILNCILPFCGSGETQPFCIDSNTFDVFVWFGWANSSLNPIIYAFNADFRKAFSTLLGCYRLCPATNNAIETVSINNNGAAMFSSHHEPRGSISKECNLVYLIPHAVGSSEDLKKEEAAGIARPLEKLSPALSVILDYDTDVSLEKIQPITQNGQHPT
Chain of Beta-2 adrenergic receptor (P07550 whole entry): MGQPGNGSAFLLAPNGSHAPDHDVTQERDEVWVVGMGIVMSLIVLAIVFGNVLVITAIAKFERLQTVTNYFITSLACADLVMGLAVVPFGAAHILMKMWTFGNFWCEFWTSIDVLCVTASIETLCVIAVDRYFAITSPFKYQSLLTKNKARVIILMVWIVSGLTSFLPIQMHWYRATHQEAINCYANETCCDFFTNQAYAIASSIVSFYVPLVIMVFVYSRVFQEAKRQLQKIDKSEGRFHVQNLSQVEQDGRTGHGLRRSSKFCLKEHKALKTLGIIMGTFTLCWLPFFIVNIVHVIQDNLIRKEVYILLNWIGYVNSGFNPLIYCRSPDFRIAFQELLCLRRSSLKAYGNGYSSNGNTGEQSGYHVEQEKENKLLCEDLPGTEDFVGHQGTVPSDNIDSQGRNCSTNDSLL

As for `Cc1cc(-c2ccccc2[C@@H](C)OC[C@H](O)CNC(C)(C)Cc2ccc(Cl)c(F)c2)ccc1C(=O)O` [ENCALERET], the Activity entry in the data set with Rattus norvegicus [1] was “Dose-dependent effect”; in the data set with Rattus norvegicus [6], above 80%; with Rattus norvegicus [9], above 80%; in the data set on Rattus norvegicus [14], above 80%. In addition, in data set [2], the highest level (Cmax) was 475 ng/mL. Further, the Tmax in [3] came out at 0.5 h. In addition, the outcome (in data set [4]; in data set [7]; in data set [10]; with Rattus norvegicus [15]) was inactive. Further, the IC50 in [5] came to 1700 nM; against Cytochrome P450 2D6, 11000 nM; in [12], 12 nM. Further, the half-life in [8] is 1.8 h. Further, the result in the data set with Rattus norvegicus [11] was Active. In addition, the bioavailability in data set [13] came to 64%.

As to `CC(OC[C@H](O)CNC(C)(C)Cc1ccc2ccccc2c1)c1ccc(-c2ccc(C(=O)O)cc2)cc1` (mixture of isomers), in data set [12], the IC50 is 1500 nM.

With `CC(OC[C@H](O)CNC(C)(C)Cc1ccc2ccccc2c1)c1ccccc1C(=O)O` (mixture of isomers), the IC50 in [12] was above 3000 nM.

As to `CC(OC[C@H](O)CNC(C)(C)Cc1ccc2ccccc2c1)c1ccccc1-c1ccc(C(=O)O)cc1` (mixture of isomers), in data set [12], the IC50 came out at 11 nM.

Turning to `Cc1cc(-c2ccccc2[C@@H](C)OC[C@H](O)CNC(C)(C)Cc2ccc3ccccc3c2)ccc1C(=O)O`, the Activity with Rattus norvegicus [6] was above 80%; in the data set on Rattus norvegicus [14] it was below 50%. In addition, in data set [12], the IC50 was 5 nM.

As for `C[C@@H](OC[C@H](O)CNC(C)(C)Cc1ccc2ccccc2c1)c1ccccc1-c1ccc(C(=O)O)cc1`, the values for the Activity with Rattus norvegicus [6], in the data set on Rattus norvegicus [9] and in the data set on Rattus norvegicus [14] were 50%, above 80% and below 50%, respectively. Further, the half-maximal inhibitory concentration (IC50) was above 10000 nM against Cytochrome P450 2D6 and 4 nM in [12].

With `CC(C)(Cc1ccc2ccccc2c1)NC[C@@H](O)CO[C@@H](c1ccccc1CO)C1CC1`, the values for the half-maximal inhibitory concentration (IC50) (at Cytochrome P450 2D6; in data set [12]) were 1200 nM and 18 nM, respectively.

On to `Cc1ccccc1[C@H](OC[C@H](O)CNC(C)(C)Cc1ccc2ccccc2c1)C1CC1`, for which the “fold change (FC)” value with Rattus norvegicus [16] is 2.

In the case of `C[C@@H](OC[C@H](O)CNC(C)(C)Cc1ccc(Cl)c(F)c1)c1ccccc1-c1ccc(C(=O)O)cc1`, the Activity in the data set on Rattus norvegicus [6] is given as above 80%; in the data set on Rattus norvegicus [14] it was 50%. Also, the IC50 in data set [12] is 23 nM.

On to `CC(C)(Cc1ccc2ccccc2c1)NC[C@@H](O)COC(c1ccc(C(=O)O)cc1)C1CC1` (mixture of isomers), for which the IC50 in data set [12] was above 3000 nM.

In the case of `CC(OC[C@H](O)CNC(C)(C)Cc1ccc2ccccc2c1)c1cccc(-c2ccc(C(=O)O)cc2)c1` (mixture of isomers), in data set [12], the IC50 turned out to be 18 nM.

Regarding `C[C@@H](OC[C@H](O)CNC(C)(C)Cc1ccc2ccccc2c1)c1ccccc1CCC(=O)O`, in the data set with Rattus norvegicus [6], the Activity came to 50%. Besides, the IC50 in data set [12] was determined as 24 nM.

With `CC(C)(Cc1ccc2ccccc2c1)NC[C@@H](O)COC(c1ccccc1C(=O)O)C1CC1` (mixture of isomers), the IC50 is above 10000 nM at Cytochrome P450 2D6 and above 3000 nM in data set [12].

Turning to `C[C@@H](OC[C@H](O)CNC(C)(C)Cc1ccc2ccccc2c1)c1ccccc1CC(=O)O`, the IC50 in [12] is 2200 nM.

`CC(C)(Cc1ccc2ccccc2c1)NC[C@@H](O)COC(c1cccc(C(=O)O)c1)C1CC1` (mixture of isomers): the IC50 is above 10000 nM against Cytochrome P450 2D6 and 960 nM in data set [12].

In general, Cmax refers to the peak of the concentration-time curve. Broadly, the Tmax is the time from dosing to the highest level. What is called IC50 is the concentration that gives 50% inhibition. By half-life is commonly meant the time needed for the level to fall by half in the phase considered. High values mean slow decline, low ones rapid decline.

Source of the values: ChEMBL document CHEMBL1671846, “Discovery of a potent and short-acting oral calcilytic with a pulsatile secretion of parathyroid hormone” (ACS Med Chem Lett, 2011).
